Results reported in article PMC3135177 (Organic & biomolecular chemistry, 2010).

How the values were obtained:
[1] = molecular target: T1, SirT1 (Homo sapiens, UniProt Q96EB6); details: NAD+ as substrate on SIRT1; cited from earlier work
T1 sequence (Q96EB6 1-747): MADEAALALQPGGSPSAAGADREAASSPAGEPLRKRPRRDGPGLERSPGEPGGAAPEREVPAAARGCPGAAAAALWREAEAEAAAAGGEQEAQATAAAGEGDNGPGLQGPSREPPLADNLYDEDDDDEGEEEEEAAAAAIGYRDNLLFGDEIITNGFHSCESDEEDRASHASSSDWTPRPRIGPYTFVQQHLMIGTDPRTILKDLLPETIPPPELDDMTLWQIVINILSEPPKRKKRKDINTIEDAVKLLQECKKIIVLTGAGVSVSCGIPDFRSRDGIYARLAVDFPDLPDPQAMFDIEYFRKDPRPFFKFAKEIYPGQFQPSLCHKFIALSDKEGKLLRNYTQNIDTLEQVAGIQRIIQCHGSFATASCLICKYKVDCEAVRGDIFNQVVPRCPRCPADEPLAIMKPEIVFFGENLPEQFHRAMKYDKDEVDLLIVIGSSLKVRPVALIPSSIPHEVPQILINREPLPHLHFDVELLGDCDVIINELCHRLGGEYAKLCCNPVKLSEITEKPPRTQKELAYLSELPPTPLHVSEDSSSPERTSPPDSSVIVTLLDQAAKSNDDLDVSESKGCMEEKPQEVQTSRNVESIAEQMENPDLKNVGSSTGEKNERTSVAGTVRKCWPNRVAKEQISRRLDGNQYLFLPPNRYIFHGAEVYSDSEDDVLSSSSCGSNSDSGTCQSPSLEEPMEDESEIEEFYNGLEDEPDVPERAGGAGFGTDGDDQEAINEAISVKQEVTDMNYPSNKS

[2] = molecular target: T2, Af2Sir2 (Archaeoglobus fulgidus, UniProt O30124); test: Inhibition of sirtuin-catalyzed deacetylation, Af2Sir2; assay type: biochemical
T2 sequence (O30124 1-253): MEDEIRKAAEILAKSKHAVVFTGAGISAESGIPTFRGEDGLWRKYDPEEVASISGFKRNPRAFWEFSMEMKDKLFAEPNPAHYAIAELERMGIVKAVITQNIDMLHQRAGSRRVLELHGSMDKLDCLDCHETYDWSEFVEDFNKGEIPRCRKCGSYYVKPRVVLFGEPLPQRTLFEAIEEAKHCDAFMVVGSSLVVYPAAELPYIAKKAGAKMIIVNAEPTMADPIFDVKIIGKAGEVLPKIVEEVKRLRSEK

[3] = molecular target: T1, SirT1; test: Inhibition of sirtuin-catalyzed deacetylation, SirT1; assay type: biochemical
How it was run: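 Purified SirT1 was incubated with NAD+, the test compound and an acetylated peptide substrate at 37 °C for 30–60 min. Activity was expressed as percent remaining, with uninhibited set at 100%, and plotted against log[test compound] in nM. IC50 came from a fit to v(%) = v(%)I − [v(%)I(10^x)/(10^x + IC50)].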

[4] = molecular target: T3, SirT2 (Homo sapiens, UniProt Q8IXJ6); test: Inhibition of sirtuin-catalyzed deacetylation, SirT2; assay type: biochemical
T3 sequence (Q8IXJ6 1-389): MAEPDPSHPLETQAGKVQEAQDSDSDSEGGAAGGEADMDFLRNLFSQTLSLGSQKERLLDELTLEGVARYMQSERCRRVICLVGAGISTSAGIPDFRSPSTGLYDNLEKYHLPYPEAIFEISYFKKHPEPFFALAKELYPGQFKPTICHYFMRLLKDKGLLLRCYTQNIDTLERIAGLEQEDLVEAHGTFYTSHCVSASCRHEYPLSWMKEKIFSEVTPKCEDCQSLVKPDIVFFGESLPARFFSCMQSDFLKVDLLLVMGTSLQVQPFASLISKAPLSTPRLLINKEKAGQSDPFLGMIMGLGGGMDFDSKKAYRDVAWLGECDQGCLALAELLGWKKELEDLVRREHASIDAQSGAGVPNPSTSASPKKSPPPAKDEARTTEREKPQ

[5] = molecular target: Yeast Sir2 (Saccharomyces cerevisiae, UniProt P06700); test: Inhibition of sirtuin-catalyzed deacetylation, yeast Sir2; assay type: biochemical
Chain of Yeast Sir2 (P06700 whole entry): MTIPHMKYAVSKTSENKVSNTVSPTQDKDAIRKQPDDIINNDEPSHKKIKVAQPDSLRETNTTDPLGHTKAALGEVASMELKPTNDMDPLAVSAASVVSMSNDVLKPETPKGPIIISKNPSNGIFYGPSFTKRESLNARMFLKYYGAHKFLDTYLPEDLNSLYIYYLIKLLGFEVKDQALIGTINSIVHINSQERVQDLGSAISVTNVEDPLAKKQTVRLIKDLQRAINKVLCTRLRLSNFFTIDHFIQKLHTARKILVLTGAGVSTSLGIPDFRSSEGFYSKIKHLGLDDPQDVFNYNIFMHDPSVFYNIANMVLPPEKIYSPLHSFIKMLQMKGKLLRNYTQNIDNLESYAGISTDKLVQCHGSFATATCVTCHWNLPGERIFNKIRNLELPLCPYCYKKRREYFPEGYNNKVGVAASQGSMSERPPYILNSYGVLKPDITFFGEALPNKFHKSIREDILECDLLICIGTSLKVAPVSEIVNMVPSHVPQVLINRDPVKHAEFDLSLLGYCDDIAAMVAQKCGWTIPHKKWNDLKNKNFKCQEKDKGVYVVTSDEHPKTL

Structure (SMILES)	Km [1]	IC50 [2]	IC50 [3]	Ki [3]	IC50 [4]	IC50 [5]
NC(=O)c1ccc[n+]([C@@H]2O[C@H](COP(=O)([O-])OP(=O)(O)OC[C@H]3O[C@@H](n4cnc5c(N)ncnc54)[C@H](O)[C@@H]3O)[C@@H](O)[C@H]2O)c1 [NAD^+]	165 µM					
COC(=O)[C@H](C)NC(=O)[C@H](C)NC(=O)[C@H](CCCCNC(C)=S)NC(=O)c1ccc([N+](=O)[O-])cc1 [compound 1, N^α-4-nitrobenzoyl-N^ε-thioacetyl-lysinyl-alaninyl-alanine methyl ester]		131 ± 26 µM	6.5 ± 1 µM	0.611 µM	13.1 ± 0.54 µM	19.5 ± 5.8 µM
